OX1R antag-1: antagonists of human orexin 1 receptor; O43613; CHO/OX1R cells, Fluo-8 calcium fluorescence, orexin A; inhibition, % at 5 µM; 0.43% of 330,000 active;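 active = inhibition above its plate's threshold, mean inhibition of all tested compounds on the plate plus 3 SD, cut at about 37% in these data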;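 also: 0% = orexin A challenge wells and 100% = SB-334867-A antagonist wells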
Target sequence (O43613 whole entry, looked up): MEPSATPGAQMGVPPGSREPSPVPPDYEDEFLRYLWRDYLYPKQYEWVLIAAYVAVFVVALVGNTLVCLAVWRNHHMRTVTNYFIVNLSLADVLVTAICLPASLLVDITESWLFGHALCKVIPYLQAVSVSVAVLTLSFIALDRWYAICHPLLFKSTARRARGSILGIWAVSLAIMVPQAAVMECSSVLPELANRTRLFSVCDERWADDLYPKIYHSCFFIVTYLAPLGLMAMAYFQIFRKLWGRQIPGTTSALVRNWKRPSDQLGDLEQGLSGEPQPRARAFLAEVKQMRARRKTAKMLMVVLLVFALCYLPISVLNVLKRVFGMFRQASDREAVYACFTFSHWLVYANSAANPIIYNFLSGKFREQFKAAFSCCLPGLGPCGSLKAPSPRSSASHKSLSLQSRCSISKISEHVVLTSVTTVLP
TAAR1 antag: antagonists of human TAAR1; 1.5% of 360,000 active; inhibition, % at 3 µM; CHO RD-HGA16 TAAR1, Fluo-8 calcium fluorescence, antagonist; Q96RJ0;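 active = inhibition above a per-plate cutoff, the mean inhibition of test compounds on that plate plus 3 SD, cut at about 49% in these data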;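 also: 0% = DMSO plus EC80 beta-PEA response and 100% = DMSO alone without agonist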
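Test system: CHO RD-HGA16 cells bearing hTAAR1 | Reagent: β-PEA, EC80 | Compound dosing: 3 µM, single point | Schedule: Dye loading 75 min at 37 °C, then 30 min room temperature | Signal: Calcium fluorescence with Fluo-8 | Evaluation: Percent inhibition of PEA-evoked calcium signal, max/basal emission ratio | Control set: DMSO-only wells and EC80 β-PEA-stimulated wells | Repeats: Singlicate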
GalR3 antagonist: antagonists of human GalR3. O60755. HEK293 GalR3-CNG cAMP membrane potential fluorescence; galR3 body fused to GalR1 C-terminus. inhibition, % at 3 µM. 0.44% of 360,000 active. AID 651719;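 active = inhibition above the screen-wide average plus 3 SD, cut at about 13% in these data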;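 also: forskolin and galanin both at EC90 stimulate the cells; cAMP rise reported by CNG channel membrane potential dye signal; 0% = forskolin plus galanin with DMSO and 100% = forskolin alone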
Target sequence (O60755 1-299 limits assumed): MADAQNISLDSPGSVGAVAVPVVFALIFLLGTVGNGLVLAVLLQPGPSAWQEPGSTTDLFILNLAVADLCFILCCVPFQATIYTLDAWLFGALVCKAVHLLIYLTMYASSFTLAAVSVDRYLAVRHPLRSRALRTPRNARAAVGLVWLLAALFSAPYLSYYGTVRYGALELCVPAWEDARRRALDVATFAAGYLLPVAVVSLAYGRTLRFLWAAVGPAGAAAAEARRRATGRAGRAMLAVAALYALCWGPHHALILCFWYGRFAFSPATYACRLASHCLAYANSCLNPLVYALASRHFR
OX1R antag-2: OX1R (human) antagonism. O43613. OX1R-expressing cells, FRET antagonist read-out. inhibition, % at 6.6 µM. 1.8% of 330,000 active. AID 485270; in the data active = inhibition mostly above about 38%, no sharp cut-off; inactive = mostly below about 40%;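 also: 0% = agonist challenge alone and 100% = reference antagonist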
CHO parental Ca: counter-screen for OX1R antagonists: effect in parental CHO cells. parental CHO-K1, ATP-induced calcium, Fluo-8 fluorescence. inhibition, % at 5.6 µM. 0.63% of 330,000 active. AID 463079;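 active = inhibition above that plate's mean sample inhibition plus 3 SD, cut at about 26% in these data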;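 also: 0% = ATP-challenged DMSO wells and 100% = DMSO wells without ATP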
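Assay system: untransfected parental CHO cell line. Also added: ATP agonist challenge. Dosing: one dose, 5.6 µM nominal. Measured by: Fluo-8 fluorescence. Read-out: % inhibition. Benchmarks: ATP wells versus no-ATP DMSO wells. Repeats: no replicates.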
TAAR1 ag: human TAAR1 agonism. Q96RJ0. CHO RD-HGA16 TAAR1, Fluo-8 calcium fluorescence; vehicle wells 0%, saturating PEA agonist 100%. activation, % at 3 µM. 0.99% of 360,000 active. AID 624467;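 active = activation above the mean activation of all test compounds in the run plus 3 SD, cut at about 38% in these data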
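Test system: RD-HGA16 (CHO) cells co-expressing Gα16 and hTAAR1 / Benchmarks: DMSO vehicle as 0%, PEA at EC100 as 100% / Repeats: no replicates (n 1) / Measure: % activation from peak over basal fluorescence ratio, DMSO-to-PEA scaled / Timing: 17-24 h plating, Fluo-8 75 min 37 °C, 30 min RT / Technique: kinetic Fluo-8 calcium fluorescence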
Active calls of the source: *; · = no result shown; ! = not confirmed by another sample. Sampled rows, rich in hits. Any-hit rate of the full collection: about 4.3%.

SMILES | OX1R antag-1 | TAAR1 antag | GalR3 antagonist | OX1R antag-2 | CHO parental Ca | TAAR1 ag
CCOC(=O)c1nn(-c2cccc(OC)c2)c2nc(Nc3ccccc3)cc(=O)n12 | -5 | 33 | 2 | 14 | 94* | 27
COCCNC(=O)/C(C#N)=C1\N=C(NC(=O)c2cccs2)c2ccccc21 | -7 | -5 | -2 | 42* | -7 | 0
CCOC(=O)[C@]12CCCC=C1N(Cc1ccc3c(c1)OCO3)C(=O)[C@H](CC(=O)NCC1CCCCC1)C2 | · | 11 | -8 | · | · | -2
COc1ccc2sc(N(CCCN(C)C)C(=O)c3ccc(S(=O)(=O)N(C)Cc4ccccc4)cc3)nc2c1 | -19 | 35 | -1 | 19 | -16 | 43*
O=C(CCSCCC(=O)NN=Cc1ccccc1O)NN=Cc1ccccc1O | · | 48 | -5 | · | · | 44*
COc1ccc([C@@H]2CC=C(C(=O)O)[C@H](c3ccc(Cl)cc3)N2S(=O)(=O)c2ccccc2C)cc1 | -14 | -4 | -3 | 48* | -26 | -1
COc1ccccc1CCNC(=O)C(=O)NCC1OCCN1S(=O)(=O)c1ccc(OC)c(OC)c1 (stereo not drawn) | -18 | -17 | · | 22 | -22 | 40*
Nc1[nH]c(C(=O)c2ccc(Br)cc2)c(-c2cccc3ccccc23)c1C(=O)NCCc1c[nH]c2ccccc12 | · | -24 | -6 | · | · | 3
O=C(COc1ccc(-c2ccccc2)cc1)Nc1cccnc1 | 58* | 33 | -7 | 23 | 27* | 16
O=C1C(=NO)C(c2ccccc2)Oc2ccccc21 (stereo not drawn) | · | -17 | -5 | · | · | -3
COc1ccc(CNC(=O)Nc2nc(C(N)Cc3ccc(C(F)(F)F)cc3)cs2)cc1 (stereo not drawn) | · | 49* | -9 | · | · | 44*
CCOc1ccccc1CNC(=O)c1cc2oc3ccccc3c2n1CC | -14 | 4 | -6 | 53* | -13 | 3
COC(=O)c1cc(C(=O)OCC(=O)N2CCCCC2)cc([N+](=O)[O-])c1 | 2 | -4 | -6 | 56* | -7 | 0
Cc1cc(NC(=O)NC(=O)c2ccccc2F)no1 | 15 | 12 | -2 | 7 | -3 | 1
Cc1c(C(=O)Nc2nonc2-c2ccc(F)cc2)oc2ccc(F)cc12 | 0 | 2 | 0 | 49* | 2 | 3
CSc1ccc(C(=O)NCC(c2ccco2)N(C)C)cc1[N+](=O)[O-] (stereo not drawn) | -23 | -6 | -8 | 47* | -12 | 2
CCNc1ccc(C(=O)OCC(=O)NCCN2C(=O)CSC2=O)cc1[N+](=O)[O-] | 5 | -2 | -1 | 68* | -8 | 2
O=C(CSc1ncccc1C(=O)O)NCCC1=CCCCC1 | 0 | 77* | -5 | 13 | 2 | 96*
CN(C)c1ccc(-c2nc3ccccc3c(=O)[nH]2)cc1 | 17 | -45 | -4 | 57* | -4 | 5
Cc1cc(C(=O)CSc2nc3ccccc3o2)c(C)n1CC1CCCO1 (stereo not drawn) | 39* | 33 | -4 | 64 | 32 | 13
CCCCCCc1cc2cc(C(N)=O)c(=N)oc2cc1O | -22 | · | · | 55* | -7 | ·
COc1ccc(C(=O)NC(=S)NNC(=O)c2ccc(NC(=O)C(C)C)cc2)cc1 | -2 | -17 | -8 | -1 | -9 | 3
CCCCNc1nc(NCc2ccccc2)nc2ccccc12 | · | 92* | -7 | · | · | 78*
O=C(O)c1cc(-c2ccc3c(c2)OCCO3)n[nH]1 | -18 | 6 | -2 | 7 | -2 | 3
O=C1C=C(O)c2cccc(O)c2C1=O | 1 | -14 | -7 | 20 | -8 | -1
SMILES | OX1R antag-1 | TAAR1 antag | GalR3 antagonist | OX1R antag-2 | CHO parental Ca | TAAR1 ag
COCCN1C(=O)c2ccc(C(=O)Nc3nccs3)cc2C1=O | -5 | 2 | -4 | 46* | 5 | 0
Cc1[nH]nc2c1C(c1ccc(Br)cc1)N(c1ccccc1)C2=O (stereo not drawn) | · | -19 | -6 | · | · | 0
CCc1cc(=O)oc2cc(C)cc(OCC(=O)N[C@@H](CSCc3ccccc3)C(=O)O)c12 | 9 | -1 | 2 | 25 | -13 | 0
O=C(COc1ccc(Cl)cc1Cl)Nc1cccc(-c2ccc(N3CCOCC3)nn2)c1 | · | -1 | 0 | · | · | 1
N#Cc1ccccc1CSc1ccc(-c2nc3ccccc3[nH]2)cn1 | 13 | 50* | -8 | 32 | 0 | 13
Cc1cc(C(=O)O)ccc1NCc1cccnc1 | 5 | -2 | -9 | 22 | -17 | 0
CCOc1cc(/C=C2\NC(=O)NC2=O)ccc1OC(C)C(=O)O (stereo not drawn) | -12 | 5 | -9 | 42* | -6 | 0
CCCCNC(=O)C1(C)CCN1C(=O)c1ccc(OC)c(F)c1 (stereo not drawn) | · | -12 | -4 | · | · | 0
COC(=O)C1=C(C)N(Cc2ccccc2C(F)(F)F)C(=NCc2cc(OC)c(OC)c(OC)c2)NC1CCc1ccccc1 (stereo not drawn) | · | 6 | -6 | · | · | 18
CSc1ncccc1C(=O)N1CCC1(C)C(=O)NC(C)C (stereo not drawn) | · | -21 | -2 | · | · | 3
O=C(CSc1ccccc1C(=O)O)Nc1ccc2c(c1)OCO2 | -13 | -9 | -5 | 1 | 0 | 5
OCc1cccc(-c2cnc3c(Nc4cccc(OC(F)(F)C(F)F)c4)nccn23)c1 | · | 60* | -6 | · | · | 5
COc1ccc(NC(=O)Nc2ccc3c(c2)C(=O)N([C@H](C)CO)C[C@@H](C)[C@@H](CN(C)Cc2ccc4c(c2)OCO4)OCCCC[C@H](C)O3)cc1 | · | -9 | -4 | · | · | 0
COC(=O)C[C@H]1CC[C@@H](NC(=O)Nc2ccc(C(F)(F)F)cc2)[C@@H](CO)O1 | · | 9 | -6 | · | · | 2
CN1/C(=C\P(=O)(N(C)C)N(C)C)C(C)(C)c2ccccc21 | 77* | 9 | -5 | 25 | 45* | 13
CCOC1=C2CN(S(=O)(=O)c3ccc(C)cc3)C(c3cccc(Cl)c3)CC2NC(c2ccccc2)C1 (stereo not drawn) | · | -52 | -10 | · | · | 1
COc1cc(C(=O)NNC(=O)COc2ccc(Cl)cc2)ccc1OCC(=O)N1CCOCC1 | -3 | 0 | -2 | 0 | 1 | 8
CC1CCc2nc3ccccc3c(C(=O)OCC(=O)NC3CCS(=O)(=O)C3)c2C1 (stereo not drawn) | -23 | -11 | -1 | 26 | -14 | 0
Cc1nnc(N2C(=O)c3cccc4c([N+](=O)[O-])ccc(c34)C2=O)s1 | 10 | 19 | -7 | 42* | 12 | -4
O=S(=O)(Nc1ccccc1)c1ccc(Oc2ncc(C(F)(F)F)cc2Cl)cc1 | 88* | 69* | -2 | 47* | 73* | 37*
Cc1ccc(C(=O)N2CCN(S(=O)(=O)c3sc(C(=O)O)c(C)c3C(=O)O)CC2)s1 | -1 | -4 | -2 | 1 | 8 | 16
